According to ChEMBL document CHEMBL2424614, “A novel p-terphenyl derivative inducing cell-cycle arrest and apoptosis in MDA-MB-435 cells through topoisomerase inhibition” (Eur J Med Chem, 2013):
Activity calls are given as the source filed them. The calls are words filed in the database; no cut-off is given here.

Key:
MDA-MB-435 [1] = experiment: Induction of apoptosis in human MDA-MB-435 cells assessed as early apoptotic cells at 2 uM after 24 hrs by annexin-V FITC/propidium iodide staining-based flow cytometry (reference value: 0.61 +/- 0.24%); format: functional
Method in brief: (§1)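 MDA-MB-435 cells treated 24 h, stained with annexin V-FITC/PI per kit instructions, analysed by flow cytometry. Quadrant statistics: lower right taken as apoptotic, upper right as necrotic or post-apoptotic necrotic. Representative of three similar experiments.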

LNCaP = experiment: Cytotoxicity against human LNCAP cells assessed as growth inhibition after 72 hrs by MTT assay; format: functional, cell-based
Method in brief: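 MTT assay: cells treated in triplicate with a range of concentrations for 72 h at 37 °C, 5% CO2. Medium replaced, MTT (5 mg/mL) added for 4 h, then SDS/isobutanol/HCl solubiliser overnight. Absorbance read at 590 nm. Inhibition calculated against control and blank wells; IC50 is concentration giving 50% growth inhibition; three independent experiments.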

MDA-MB-435 [2] = experiment: Induction of apoptosis in human MDA-MB-435 cells assessed as dead cells at 1 uM after 24 hrs by annexin-V FITC/propidium iodide staining-based flow cytometry (reference value: 0.61 +/- 0.24%); format: functional
MDA-MB-435 [3] = experiment: Induction of apoptosis in human MDA-MB-435 cells assessed as chromatin condensation at 0.25 to 1 uM by DAPI staining-based fluorscence microscopy; format: functional, cell-based
Method in brief: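 Treated MDA-MB-435 cells washed in ice-cold PBS, fixed 20 min in 4% paraformaldehyde, stained 30 min at 37 °C with DAPI (50 µg/mL) containing 100 µg/mL RNase A. After PBS washes, examined by fluorescence microscopy (excitation 340 nm, emission 488 nm).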

[4] = target: DNA topoisomerase 2-alpha (Homo sapiens) (UniProt P11388); experiment: Induction of recombinant human DNA topoisomerase 2-alpha poisoning activity using pBR322 as substrate assessed as appearance of linear DNA at 100 uM after 30 mins by Agarose gel electrophoresis
DNA topoisomerase 2-alpha (Homo sapiens), sequence (P11388 whole entry): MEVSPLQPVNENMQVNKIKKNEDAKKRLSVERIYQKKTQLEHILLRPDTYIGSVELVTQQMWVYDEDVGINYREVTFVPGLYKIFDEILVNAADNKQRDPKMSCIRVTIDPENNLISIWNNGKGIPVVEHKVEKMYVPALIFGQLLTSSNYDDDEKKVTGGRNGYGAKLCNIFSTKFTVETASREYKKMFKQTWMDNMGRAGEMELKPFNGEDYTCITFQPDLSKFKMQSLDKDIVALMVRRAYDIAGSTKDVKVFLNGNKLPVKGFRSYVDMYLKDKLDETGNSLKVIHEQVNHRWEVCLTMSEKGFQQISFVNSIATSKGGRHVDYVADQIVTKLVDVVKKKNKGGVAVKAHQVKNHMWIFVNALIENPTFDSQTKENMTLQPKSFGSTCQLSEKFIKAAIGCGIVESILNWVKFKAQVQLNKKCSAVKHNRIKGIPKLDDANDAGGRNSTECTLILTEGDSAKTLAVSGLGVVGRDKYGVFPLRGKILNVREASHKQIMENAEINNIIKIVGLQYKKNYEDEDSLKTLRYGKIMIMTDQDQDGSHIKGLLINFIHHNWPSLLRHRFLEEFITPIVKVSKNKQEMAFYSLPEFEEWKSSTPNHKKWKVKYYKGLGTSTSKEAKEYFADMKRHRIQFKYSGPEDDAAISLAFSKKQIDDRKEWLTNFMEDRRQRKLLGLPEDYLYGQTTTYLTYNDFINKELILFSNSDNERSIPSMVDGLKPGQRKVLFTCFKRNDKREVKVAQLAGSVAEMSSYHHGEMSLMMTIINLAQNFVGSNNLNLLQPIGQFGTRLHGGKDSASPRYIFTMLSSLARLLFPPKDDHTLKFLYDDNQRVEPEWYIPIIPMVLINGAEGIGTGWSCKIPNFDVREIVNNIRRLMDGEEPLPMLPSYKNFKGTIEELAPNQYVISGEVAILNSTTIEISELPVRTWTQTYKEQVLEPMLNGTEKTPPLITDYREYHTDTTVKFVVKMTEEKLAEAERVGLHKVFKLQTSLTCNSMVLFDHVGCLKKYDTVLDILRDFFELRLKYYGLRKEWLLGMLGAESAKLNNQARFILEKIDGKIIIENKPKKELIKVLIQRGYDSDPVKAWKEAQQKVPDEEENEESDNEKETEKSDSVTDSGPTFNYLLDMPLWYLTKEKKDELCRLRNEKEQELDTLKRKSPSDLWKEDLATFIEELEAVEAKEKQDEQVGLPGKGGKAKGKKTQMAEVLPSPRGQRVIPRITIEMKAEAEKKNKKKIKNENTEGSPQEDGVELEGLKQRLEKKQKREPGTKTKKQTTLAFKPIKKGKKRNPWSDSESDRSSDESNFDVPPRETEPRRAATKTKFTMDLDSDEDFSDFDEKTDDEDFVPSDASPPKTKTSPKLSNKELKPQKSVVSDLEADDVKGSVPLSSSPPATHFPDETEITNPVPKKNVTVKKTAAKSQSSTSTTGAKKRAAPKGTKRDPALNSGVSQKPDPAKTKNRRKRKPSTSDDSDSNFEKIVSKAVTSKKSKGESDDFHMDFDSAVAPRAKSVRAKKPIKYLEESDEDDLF
Method in brief: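 Same format as the Topo IIα inhibition assay: 0.5 µg supercoiled pBR322 with 1 unit recombinant human Topo IIα. Incubated 37 °C for 30 min, stopped with 10% SDS, then proteinase K (50 µg/mL) for 20 min. Run on 1% agarose gel containing ethidium bromide, 5 V/cm, 2 h, TAE. Linear and nicked open circular DNA positions scored. At least duplicate.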

MDA-MB-435 [5] = experiment: Induction of apoptosis in human MDA-MB-435 cells assessed as late apoptotic cells at 2 uM after 24 hrs by annexin-V FITC/propidium iodide staining-based flow cytometry (reference value: 0.34 +/- 0.08%); format: functional; method in brief: as §1
MDA-MB-435 [6] = experiment: Induction of apoptosis in human MDA-MB-435 cells assessed as increase in cleaved-caspase 3 expression after 12 to 24 hrs by Western blotting analysis; format: functional, cell-based
Method in brief: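 Treated MDA-MB-435 cells lysed in ice-cold Tris-HCl pH 7.4 buffer with Triton, phosphatase and protease inhibitors. Lysates clarified, boiled in SDS loading buffer, run on 8-12% SDS-PAGE and blotted. Membranes blocked in 5% skim milk, probed with primary antibodies, then peroxidase secondaries with ECL detection. β-actin as loading control.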

MDA-MB-435 [7] = experiment: Cell cycle arrest in human MDA-MB-435 cells assessed as accumulation at sub-G1 phase at 0.25 to 1 uM by propidium iodide staining-based flow cytometry; format: functional; details: TDE = time-dependent effect, in the assay text read “G2/M phase” for “sub-G1 phase”
Method in brief: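 PI-stained DNA content of treated MDA-MB-435 cells read by flow cytometry. Sub-G1 population taken as apoptotic cellular fragments; three independent experiments.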

With Oc1ccc(-c2ccc(-c3ccc(O)c(O)c3)cc2)cc1 the Activity (MDA-MB-435 [1]) was 12.87%, the “growth inhibition (GI)” value (LNCaP) was “Active” and the Activity (MDA-MB-435 [2]) was 1.03%. The Activity (MDA-MB-435 [3]) was “Active”, the Activity [4] was “inactive” and the Activity (MDA-MB-435 [5]) was 14.35%. For the same compound, the Activity (MDA-MB-435 [6]) was “Dose-dependent effect” and the Activity (MDA-MB-435 [7]) was “tde”.
